Measured values from ChEMBL document CHEMBL1122623, “Activities of morphinone and N-(cyclopropylmethyl)normorphinone at opioid receptors” (J Med Chem, 1984).
Where “and” joins values, the source holds several entries; their conditions need not be identical. Equal values may be shown once. Calls of active or inactive are those of the source. No cut-off for these calls is given here.

Columns and labels:
Assay type in all cases: functional
[1] = Irreversible antagonist activity is measured from the ratio of agonist activity (IC50) to that of the control (ethylketazocine).
How it was run: (§1)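 Electrically stimulated guinea pig ileum or mouse vas deferens. Tissue is incubated 30 min with 200 nM compound, then washed 20 times. […] Number of experiments is noted.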

Mus musculus [2] = test: Mice were intracerebroventricularly injected with 10 nmol and challenged with a 10 mg/kg subcutaneous dose of morphine sulfate; percentage of animals exhibiting analgesia was reported, after 24 hr
Mus musculus [3] = organism: Mus musculus; test: Antagonist activity in mouse vas deferens preparation.
Mus musculus [4] = test: Mice were intracerebroventricularly injected with 10 nmol and challenged with a 10 mg/kg subcutaneous dose of morphine sulfate; percentage of animals exhibiting analgesia was reported, after 0.5 hr
Mus musculus [5] = test: analgesic activity by tail-flick procedure, after intracerebroventricular administration in mice; Compound is inactive at 10 nmol/mouse
Cavia porcellus = organism: Cavia porcellus; test: Agonist activity in guinea pig ileum preparation
How it was run: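 Electrically stimulated guinea pig ileum. Agonist IC50 is derived from concentration-response curves, with the number of experiments noted for each. In a separate run, tissue is depleted of functional μ receptors by preincubation with β-FNA before the agonist curve is repeated.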

Mus musculus [6] = test: Mice were intracerebroventricularly injected with 10 nmol and challenged with a 10 mg/kg subcutaneous dose of morphine sulfate; percentage of animals exhibiting analgesia was reported, after 2 hr
[7] = Irreversible antagonist activity is measured from the ratio of agonist activity (IC50) to that of the control (morphine).; how it was run: as §1
Mus musculus [8] = test: Analgesic activity by tail-flick procedure, after intracerebroventricular administration in mice. Compound is inactive at 10 nmol/mouse
Mus musculus [9] = test: Analgesic activity, 30 min after subcutaneous administration of the compound, in mice

O=C1C=CC2C3Cc4ccc(O)c5c4C2(CCN3CC2CC2)[C@H]1O5 (some centres not stated)
Ratio [1]: 0.82 | Dose (Mus musculus [2]): 67% | IC50 (Mus musculus [3]): 300 nM | Dose (Mus musculus [4]): 10% | ED50 (Mus musculus [5]): inactive | IC50 (Cavia porcellus): 300 nM | Dose (Mus musculus [6]): 60%

CCOc1ccc2c(c1)C1(C)CCN(CC3CC3)C(C2=O)C1C (configuration not stated) [ETHYLKETAZOCINE]
IC50 (Cavia porcellus): 1.6 nM

CN1CCC23c4c5ccc(O)c4O[C@H]2C(=O)C=CC3C1C5 (some centres not stated)
Ratio [1]: 0.92 | Dose (Mus musculus [2]): 67% | IC50 (Mus musculus [3]): 47 nM | Ratio [7]: 0.67 and 0.68 | ED50 (Mus musculus [8]): 11.1 nM mouse-1 | IC50 (Cavia porcellus): 108 nM | Dose (Mus musculus [6]): 80%

CC(C)C[C@@H](NC(=O)[C@H](Cc1ccccc1)NC(=O)CNC(=O)[C@@H](C)NC(=O)[C@@H](N)Cc1ccc(O)cc1)C(=O)O [DADLE]
IC50 (Mus musculus [3]): 0.22 nM

CN1CC[C@]23c4c5ccc(O)c4O[C@H]2[C@@H](O)C=C[C@H]3[C@H]1C5 [MORPHINE]
ED50 (Mus musculus [9]): 2.8 nM mouse-1
